Activity, MIC and MBC data for 25 molecules are collected here from ChEMBL document CHEMBL1141664, “Design and evaluation of anacardic acid derivatives as anticavity agents” (2008).

Experiment [1] relates to Escherichia coli. The experiment is described as follows: Antibacterial activity against Escherichia coli ATCC 9637 up to 200 ug/ml after 2 days by twofold broth dilution method. In kind it is functional, organism-based. The gist of the method: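 Twofold serial broth dilution run in NYG broth (0.8% nutrient broth, 0.5% yeast extract, 0.1% glucose). MIC is the lowest concentration fully inhibiting visible growth.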

The subject of experiment [2] is Streptococcus mutans. The experiment is described as follows: Antibacterial activity against Streptococcus mutans ATCC 25175 after 2 days by twofold broth dilution method. The experiment is classed as functional. To be noted: ATCC 25175, 48 h. The procedure, abridged:
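Freeze-dried S. mutans grown stationary 2 days at 37 °C in 3.7% BHI broth, then used as inoculum. Compounds serially 2-fold diluted in DMF and added to BHI broth, with solubility limiting the top concentration. MIC is the lowest concentration giving complete inhibition of visible growth after 2 days at 37 °C. At least triplicate on separate occasions.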
Background: Dilution methods test growth across graded concentrations, often in twofold steps.

The test system of experiment [3] is Streptococcus mutans. The experiment is described as follows: Antibacterial activity against Streptococcus mutans ATCC 25175 after 2 days by twofold broth dilution method in presence of anethole. The experiment is classed as functional. To be noted: ATCC 25175, 48 h.
Experiment [4] deals with Cutibacterium acnes. The experiment is described as follows: Antibacterial activity against Propionibacterium acnes ATCC 11827. In kind it is functional.

Values after ≈ are worked out from the molar mass of the structure shown. Active and inactive are the calls of the source. The rule behind the calls is not given here.

For orientation: MIC means the least concentration at which growth counts as inhibited. By MBC is commonly meant the lowest tested concentration that kills the bacteria rather than only halting them.

As to `O=C(O)c1c(O)cccc1CCc1ccc(O)c(O)c1`, the outcome in experiment [1] was inactive. In experiment [2], the MIC stood at 200 µg/mL (≈ 729 µM).
For `O=C(O)c1c(O)cccc1CCc1cc(O)ccc1O`, the result in experiment [1] was inactive. Besides, 200 µg/mL (≈ 729 µM) was the least that counted as inhibitory in experiment [2] (MIC).
On to `CCCCCCCCCCCCc1cccc(O)c1C(=O)O`, for which the result in experiment [1] was inactive. In addition, in experiment [2], the minimal bactericidal concentration (MBC) amounted to 6.25 µg/mL (≈ 20.4 µM) and the MIC was 1.56 µg/mL (≈ 5.09 µM).
As to `CCCCC(C)Cc1cccc(O)c1C(=O)O` (stereo unspecified), in experiment [1], the outcome was inactive. This molecule also displayed an MIC in experiment [2] of 12.5 µg/mL (≈ 52.9 µM).
With `O=C(O)c1c(O)cccc1CC1CCCCCCCCCCC1`, the outcome in experiment [1] was inactive. This molecule also showed an MIC in experiment [2] of 1.56 µg/mL (≈ 4.9 µM).
As for `CCCCCCOC(=O)c1ccccc1O`, the result in experiment [1] was inactive.
For `O=C(O)c1c(O)cccc1CCC1CCCCC1`, the outcome in experiment [1] was inactive. This molecule gave an MIC in experiment [2] of 3.13 µg/mL (≈ 12.6 µM).
With `O=C(O)c1c(O)cccc1CC1CCCCC1`, the result in experiment [1] was inactive. For the same molecule, 25 µg/mL (≈ 107 µM) was the least that counted as inhibitory in experiment [2] (MIC).
In the case of `CCC/C=C\C/C=C\CCCCCCCc1cccc(O)c1C(=O)O`, the outcome in experiment [1] was inactive. In experiment [2], this molecule displayed an MBC of 3.13 µg/mL (≈ 9.09 µM) and an MIC of 3.13 µg/mL (≈ 9.09 µM).
`C/C=C/c1ccc(OC)cc1`: the result in experiment [1] was inactive.
Consider `O=C(O)c1c(O)cccc1CCc1ccc(O)cc1O`, for which the result in experiment [1] was inactive. This molecule had an MIC in experiment [2] of more than 200 µg/mL.
As to `C=CC/C=C\C/C=C\CCCCCCCc1cccc(O)c1C(=O)OC`, the outcome in experiment [1] was inactive.
`CCCCCC/C=C\CCCCCCCc1cccc(O)c1C(=O)O` [GINGKOLIC ACID]: the outcome in experiment [1] was inactive. Also, in experiment [2], the MBC was 6.25 µg/mL (≈ 18 µM) and the lowest concentration to inhibit growth (MIC) was 6.25 µg/mL (≈ 18 µM).
Take `CC(C)CCCC(C)CCCc1cccc(O)c1C(=O)O` (stereo unspecified): the outcome in experiment [1] was inactive. Further, the MIC in experiment [2] turned out to be 0.78 µg/mL (≈ 2.67 µM).
Take `C=CC/C=C\C/C=C\CCCCCCCc1cccc(OC(C)=O)c1C(=O)O`: the result in experiment [1] was inactive.
In the case of `O=C(O)c1c(O)cccc1CCc1cc(O)c(O)cc1O`, the result in experiment [1] was inactive. For the same molecule, in experiment [2], the minimal inhibitory concentration (MIC) worked out at 200 µg/mL (≈ 689 µM).
As for `O=C(O)c1c(O)cccc1CC1CCCCCCC1`, the outcome in experiment [1] was inactive. This molecule also returned an MIC in experiment [2] of 6.25 µg/mL (≈ 23.8 µM).
For the molecule `CCCCCCCCCOC(=O)c1ccccc1O`, the outcome in experiment [1] was inactive.
`O=C(O)c1c(O)cccc1CCc1ccc(O)cc1`: the outcome in experiment [1] was inactive. Further, the lowest concentration to inhibit growth in experiment [2] (MIC) was 100 µg/mL (≈ 387 µM).
For `C=CC/C=C\C/C=C\CCCCCCCc1cccc(O)c1C(=O)O` [ANACARDIC ACID], the MBC in experiment [3] was 0.78 µg/mL; in experiment [2], 6.25 µg/mL (≈ 18.2 µM). The outcome in experiment [1] was inactive. This molecule also had an MIC in experiment [2] of 1.56 µg/mL (≈ 4.56 µM).
With `CCCCCCCCCCCCCCCc1cccc(O)c1C(=O)O` [ANACARDIC ACID], the MIC is 0.78 µg/mL (≈ 2.24 µM) in experiment [4] and more than 800 µg/mL in experiment [2]. Moreover, the outcome in experiment [1] was inactive.
In the case of `CCCCCC(CC)Cc1cccc(O)c1C(=O)O` (stereo unspecified), the result in experiment [1] was inactive. The same molecule yielded an MIC in experiment [2] of 3.13 µg/mL (≈ 11.8 µM).
For `O=C(O)c1c(O)cccc1CCc1ccccc1` the same measures were “inactive” and 50 µg/mL (≈ 206 µM).
On to `O=C(O)c1c(O)cccc1CCCCc1ccccc1`, for which the result in experiment [1] was inactive. The same molecule registered an MIC in experiment [2] of 6.25 µg/mL (≈ 23.1 µM).
Consider `O=C(O)c1c(O)cccc1CC1CCCC1`, for which the result in experiment [1] was inactive. The molecule also yielded an MIC in experiment [2] of 25 µg/mL (≈ 113 µM).
